A selection: hits, their analogues and other compounds. The true share with any hit is near 3.9%.
XBP1 UPR activ: activators of adaptive XBP1 UPR arm, primary screen, cell-based, CHO-XBP1 luciferase reporter, luminescence, uHTS; IRE1-XBP1 UPR activation; percent of tunicamycin response, DMSO as zero; activation, % at 20 µM; 330,000 compounds, 0.33% hits; AID 463104, 2010;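 active means versus positive control, 20 µM dose yields 30% or more activation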
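Material: IRE1-XBP1 luciferase reporter CHO line / Quantity: one thousand reporter cells per well / Buffer or medium: F12 with 10% serum / Compound: 20 µM single concentration, DMSO 1% / Times: 6 h treatment, 37 °C / Detection: Steady-Glo luciferase glow luminescence, 10 min after reagent addition / Benchmarks: tunicamycin high, DMSO low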
Jurkat NFkB inh: inhibitors of induced NF-kB luciferase reporter, primary screen, TCR NF-kB activation inhibitor project, cell-based, luminescence, uHTS | Jurkat, PMA/ionomycin-induced NF-kB luciferase reporter | inhibition, % at 4 µM | 330,000 compounds, 0.53% hits; in the data active means inhibition above about 50%
CHOP inhibitor: inhibitors of CHOP promoter induction, primary screen, cell-based, unfolded protein response, luciferase reporter; AID 2732, 2010; inhibition, % at 10 µM; 220,000 compounds, 3.8% hits; CHO-K1 CHOP-promoter luciferase, tunicamycin-induced, 15-18 h;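 active means compounds that reduced the stress-induced luciferase reporter signal by more than about 70% of percent inhibition, limit read from the data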
Gli-Sufu block: Gli-Sufu pathway antagonists, primary screen, luciferase luminescence, Sufu-KO-LIGHT cells, uHTS; Sufu-KO-LIGHT fibroblasts, Gli luciferase reporter luminescence; inhibition, % at 5 µM; 340,000 compounds, 0.74% hits;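 active means inhibition above about 55%, limit read from the data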
CHOP UPR activ: activators of apoptotic CHOP UPR arm, primary screen, cell-based, CHO-CHOP luciferase reporter, luminescence, uHTS. UPR activation; percent of tunicamycin response over DMSO baseline. activation, % at 10 µM. 330,000 compounds, 0.34% hits;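 active means at 10 µM dose, activation of 40% or more, normalized to positive control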
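measured by = luciferase luminescence | assay system = CHO-CHOP cells, stable luciferase reporter of PERK-eIF2a-CHOP signalling | amount = 500 reporter cells seeded per well | timing = 6 h compound exposure at 37 °C after overnight seeding | controls = positive tunicamycin 10 µg/mL, negative DMSO alone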
697 NFkB inh: inhibitors of PMA/ionomycin-induced NF-kB reporter, 697 cells, primary screen, B-cell NF-kB inhibitor project, cell-based, luminescence, uHTS | AID 435022, 2010 | inhibition, % at 4 µM | 697 B-cell NF-kB luciferase reporter, 16 h | 330,000 compounds, 0.33% hits; in the data active means inhibition above about 35%
Numbers stand for hits; – = inactive; · = not tested or not shown.

SMILES	XBP1 UPR activ	Jurkat NFkB inh	CHOP inhibitor	Gli-Sufu block	CHOP UPR activ	697 NFkB inh
CCC(=O)Nc1cccc(NC(=S)NC(=O)c2cc3ccccc3o2)c1	–	–	94	–	–	–
CCCCSc1nnc(-c2ccccc2)c2ccccc12	–	–	82	–	–	–
COc1ccccc1/C=C/C=N/n1c(C2CCCCC2)n[nH]c1=S	–	–	93.5	–	–	–
CCc1cccc(C)c1NC(=O)C1CCN(c2nn3c(=O)cc(C)nc3s2)CC1	–	–	·	–	–	–
Cc1[nH]c2ccccc2c1SCc1ccccc1	–	–	83	–	–	–
Cc1cnc(C(=O)OCC(=O)N2CC(C)CC(C)C2)cn1 (centres undefined)	–	–	·	–	–	–
COc1ccc(C(=S)N2CCOCC2)cc1OS(=O)(=O)c1ccc(Br)cc1	–	–	·	–	–	–
O=C(CCc1ccccc1)Nc1nnc(-c2ccc3c(c2)OCCO3)o1	–	–	–	–	–	–
O=C(C=CC(=O)OC1CCCCC1)OC1CCCCC1	·	·	·	–	·	·
O=C(Cn1c(C2CC2)nc2ccccc2c1=O)Nc1ccc(Br)cc1	–	–	84	–	–	–
Cc1noc(C)c1S(=O)(=O)N(CC(=O)Nc1ccc2c(c1)OCO2)c1ccc(C(C)C)cc1	–	–	81	–	–	–
CCCc1c(O)nc(SCC(=O)O)[nH]c1=O	–	–	76	–	–	–
C/C(=N\Nc1ccc(Cl)c(C(=O)O)c1)c1ccc(N2CCOCC2)cc1	–	–	·	–	–	–
CCN1C(=O)N/C(=C/c2ccc(C)o2)C1=O	–	–	–	–	–	–
COc1ccc2[nH]c(=O)c(C(c3nnnn3C3CCCC3)N(C)C3CCCCC3)cc2c1 (centres undefined)	–	–	75	–	–	–
CCn1cc(Cl)c(C(=O)N2N=C3/C(=C/c4cccs4)CCCC3C2c2cccs2)n1 (centres undefined)	–	–	83	–	–	–
CCN(CC)CCNC(=O)c1ccc(N2CCCCC2)c(NS(=O)(=O)c2ccc(C)cc2)c1	–	–	72	–	–	–
Cc1ccc(N2CCN(CC(O)COc3cccc4ccccc34)CC2)cc1 (centres undefined)	–	–	86	–	–	–
CC(=O)c1c(C)[nH]c(C(=O)N2CCN(c3ccc(F)cc3)CC2)c1C	–	–	83.9	–	–	–
O=S1(=O)CC/C(=N/Nc2ccc(C(F)(F)F)cn2)c2cc(F)ccc21	–	–	94.9	–	–	–
CC(C)(C)c1nn(-c2ccccc2)c2[nH]c(=O)c(CNCc3ccc4c(c3)OCO4)cc12	–	–	94.2	–	–	–
NS(=O)(=O)c1cc(C(=O)OCC(=O)Nc2ccc3c(c2)OCO3)ccc1Cl	–	–	·	–	–	–
CC(C)n1nccc1NC(=O)COC(=O)c1ccc(NC(N)=O)cc1	–	–	·	–	–	–
O=C(CSc1nc(N2CCCCC2)nc(N2CCCCC2)n1)Nc1nccs1	–	–	77	–	–	–
COc1ccc(F)cc1S(=O)(=O)Nc1cc2c3c(c1)CC(=O)N3CCC2	–	–	·	–	–	–
SMILES	XBP1 UPR activ	Jurkat NFkB inh	CHOP inhibitor	Gli-Sufu block	CHOP UPR activ	697 NFkB inh
CC(C)(C)N/N=C1\CC(c2ccccc2)Oc2ccccc21 (centres undefined)	–	–	73	–	–	–
CCc1nc2ccccc2c(=O)n1NC(=O)c1c(O)c2cccc3c2n(c1=O)CCC3	–	–	95	–	–	–
O=C(Nc1ccccc1)/C(=C\c1ccc(F)cc1)NC(=O)c1ccco1	–	–	·	–	–	–
COc1ccc(-c2ncncc2-c2csc(C)n2)c(O)c1OC	–	–	–	–	–	–
NC(=O)C1(N2CCCCC2)CCN(CC(=O)Nc2cc(Cl)ccc2Cl)CC1	–	–	76	–	–	–
Clc1ccc(-c2nnnn2-c2ccc(Cl)c(Cl)c2)cc1Cl	–	–	83.3	–	–	–
Cc1cc(/C=C2/NC(=O)N(Cc3ccccc3F)C2=O)c(C)n1C(C)C	–	–	72	–	–	–
CC12C(=O)N(c3ccccn3)C(=O)C1C1C=CC2C1 (centres undefined)	–	–	75.3	–	–	–
COc1cc(C(=O)N/N=C(\C)c2ccccn2)cc(OC)c1OC	–	–	·	–	–	–
CCN(C(=O)CN1C(=O)NC(c2ccccc2)(c2ccc(C)c(C)c2)C1=O)C1CCS(=O)(=O)C1 (centres undefined)	–	–	·	–	–	–
COc1ccc2c(=O)c(-c3ccc(C)cc3)c(-c3ccccc3)oc2c1	–	·	·	–	–	–
CCCOC(=O)c1c(-c2ccccc2)nc(CC)c(C(=O)SCC)c1CCC	–	–	–	–	–	–
Cc1sc(NC(=O)CCl)c(C(=O)c2ccccc2)c1C	–	–	108	–	–	–
CCn1ncc(S(=O)(=O)N2CCN(c3cccc(OC)c3)CC2)c1C	–	–	·	–	–	–
COc1ccc(NS(=O)(=O)c2ccc(OCC(=O)N3CCOCC3)cc2)cc1Cl	–	–	·	–	–	–
CCOC(=O)c1nc2sc(C)c(C)c2c(=O)[nH]1	–	–	–	–	–	–
O=C1C2C3C=CC(CC3)C2C(=O)N1/N=C/c1c(O)ccc2ccccc12 (centres undefined)	–	–	71.6	–	–	–
O=C(C(Cc1ccccc1)n1cccc1)N1CCN(c2ccccc2)CC1 (centres undefined)	–	–	78	–	–	–
COc1ccc(/C=C/C(=O)Oc2cccc(/C=N/NC(=O)Cc3ccc(Br)cc3)c2)cc1	–	–	71	–	–	–
CCOc1ccc(-c2nc(CSCC(=O)NC3CCCc4ccccc43)c(C)o2)cc1 (centres undefined)	–	–	87	–	–	–
Cc1cc(C)n(CC(C)(O)c2ccccc2)n1 (centres undefined)	–	–	·	–	–	–
O=S(=O)(c1ccccc1)N1CCN(C/C=C/c2ccccc2)CC1	–	–	·	–	–	–
Cc1ccccc1CSc1nc(-c2ccccc2)cc(=O)[nH]1	–	–	87	–	–	–
CCCCC(=O)Nc1ccc(Br)cn1	–	–	–	–	–	–
O=C(c1cc2nc(-c3ccco3)cc(C(F)(F)F)n2n1)N1CCCc2ccccc21	–	–	70.8	–	–	–
Cc1[nH]c(SCC(=O)Nc2cc(C(N)=O)cc(C(N)=O)c2)nc1Cc1ccccc1	–	–	·	–	–	–
